Experimental findings from ChEMBL document CHEMBL1268883, “Plasma-mediated release of morphine from synthesized prodrugs” (Bioorg Med Chem Lett, 2010) are described below.

Each structure is given as a SMILES string. Some results are limits rather than exact numbers.

Data set [1] in a line: Induction of morphine release at 37.5 nmol in presence of HSA assessed as morphine level per mg of protein by UPLC. The note with it: human.
Data set [2] can be described thus: Induction of morphine release at 37.5 nmol in presence of butyryl choline esterase assessed as morphine level per mg of protein by UPLC. The note with it: isolated protein.
The nature of data set [3]: Induction of morphine release at 37.5 nmol in presence of guinea pig plasma assessed as morphine level per ml plasma by UPLC. The format is cell-free, Cavia porcellus. In short, it runs like this:
(§1)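 Rates were taken from the linear 0–15 min time points. The mix held 37.5 nmol PDB initial and 150 µl plasma or enzyme sample (BCE 0.5 U/ml, HSA 25 mg/ml) in 300 µl total at 37 °C. After ANDM deproteinisation, morphine was measured by UPLC. Rates are expressed per ml of plasma or of enzyme sample at its human-plasma level.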

In data set [4] the test system is Plasma. The data set is described as follows: Induction of morphine release at 37.5 nmol in presence of human plasma assessed as morphine level per ml plasma by UPLC. The format is cell-free. The gist of the method: as §1
Data set [5] deals with Plasma. Kind of data set: Induction of morphine release at 37.5 nmol in presence of rat plasma assessed as morphine level per ml plasma by UPLC. The format is cell-free. In short, it runs like this:
as §1

Data set [6] relates to Plasma. Kind of data set: Induction of morphine release at 37.5 nmol in presence of mouse plasma assessed as morphine level per ml plasma by UPLC. The format is cell-free. In short, it runs like this: as §1
Data set [7] is described as follows: Induction of morphine release at 37.5 nmol in presence of 25 mg/ml HSA assessed as morphine level after 15 mins by UPLC. Conditions: human, 0.25 h; call rule not given here. In short, it runs like this: (§2)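 PDB (37.5 nmol initial) incubated at 37 °C in 300 µl total with 150 µl sample: purified human serum BCE (0.5 U/ml) or HSA (25 mg/ml), both equivalent to 50% of serum levels, or 50% human plasma in PBS. Aliquots taken over time, mixed with 2 vol ice-cold 10% DMSO in acetonitrile, centrifuged. Supernatant run on UPLC. Morphine quantified from morphine standard curve (1.6–1.75 min peak area).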

A short description of data set [8]: Induction of morphine release at 37.5 nmol in presence of 25 mg/ml HSA assessed as morphine level after 2 to 6 hrs by UPLC. The note with it: human. In short, it runs like this: as §2
Data set [9] in a line: Induction of morphine release at 37.5 nmol in presence of 0.5 U/ml butyryl choline esterase assessed as morphine level after 15 mins by UPLC. Conditions: isolated protein, 0.25 h. Type of data set: physicochemical. In short, it runs like this: as §2
The nature of data set [10]: Induction of morphine release at 37.5 nmol in presence of 0.5 U/ml butyryl choline esterase assessed as morphine level after 3 to 6 hrs by UPLC. The format is physicochemical. The note with it: isolated protein. The gist of the method: as §2
Data set [11] deals with Plasma. Kind of data set: Induction of morphine release at 37.5 nmol in presence of 50% human plasma after 15 mins by UPLC. The format is cell-free. The note with it: 0.25 h. In short, it runs like this: as §2
For data set [12], the system named is Plasma. Kind of data set: Induction of morphine release at 37.5 nmol in presence of 50% human plasma after 6 hrs by UPLC. The format is cell-free. In short, it runs like this: as §2
Data set [13] in a line: Induction of morphine release at 37.5 nmol in presence of 50% mouse plasma assessed as disappearance of compound peak during 5 to 10 mins at 250 uM. The format is cell-free. Conditions: read-out: Activity. The gist of the method: (§3)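 PDA (250 µM) incubated with 50% plasma in PBS at 37 °C. Aliquots were withdrawn at intervals, quenched with 2 vol ice-cold 10% DMSO/acetonitrile and centrifuged. The supernatant was analysed by UPLC, following the PDA peak (4.3–4.4 min) and the morphine peak. Morphine was calculated from a morphine standard curve.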

Data set [14] is described as follows: Induction of morphine release at 37.5 nmol in presence of 50% human plasma assessed as disappearance of compound peak during 5 to 10 mins at 250 uM. The note with it: read-out: Activity. The format is cell-free. The gist of the method:
as §3

Data set [15] can be described thus: Induction of morphine release at 37.5 nmol in presence of 50% rat plasma assessed as disappearance of compound peak during 5 to 10 mins at 250 uM. Type of data set: cell-free. Conditions: read-out: Activity. In short, it runs like this:
as §3

A short description of data set [16]: Induction of morphine release at 37.5 nmol in presence of 50% guinea pig plasma assessed as disappearance of compound peak during 5 to 10 mins at 250 uM. Type of data set: cell-free, Cavia porcellus. The note with it: read-out: Activity. The gist of the method: as §3
Data set [17] can be described thus: Stability in PBS solution up to 24 hrs. The note with it: buffer. The format is physicochemical. The gist of the method:
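PDA incubated in PBS under the plasma-incubation conditions for up to 24 h, then analysed by UPLC.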

The test system of data set [18] is SK-N-SH. Kind of data set: Induction of morphine release in human SK-N-SH cells assessed as morphine induced inhibition of forskolin-induced cAMP production ny chemiluminescent assay. Type of data set: cell-based. The gist of the method:
(§4)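 PDA (0.8 mM) was preincubated 24 h with PBS or 50% human plasma. SK-N-SH cells were switched to serum-free medium, exposed to the solutions (equivalent to 5 µM prodrug) for 15 min, then given 5 µM forskolin or vehicle for 15 min. Cells were rinsed and lysed, and cAMP was measured by chemiluminescent assay against a cAMP standard curve.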

Data set [19] in a line: Induction of morphine release in PBS solution assessed as morphine induced inhibition of forskolin-induced cAMP production ny chemiluminescent assay. Type of data set: physicochemical. The note with it: buffer. The gist of the method:
as §4

Take `CN1CC[C@]23c4c5ccc(OC(=O)c6ccc(OCC(=O)NCCOCCOCCNC(=O)OC(C)(C)C)cc6)c4O[C@H]2[C@@H](O)C=C[C@H]3[C@H]1C5`: the Activity is given as 0.3 nmol/min in data set [1]; 0.8 nmol/min in data set [2]; 2.9 nmol/min in [3]; 1.1 nmol/min in [4]; 4.2 nmol/min in data set [5]; 20.9 nmol/min in data set [6]. For the same compound, the Activity in [7] is recorded as 1%; in data set [8], 2%; in [9], 2.5%; in [10], 4%; in [11] it was 4%; in [12] it was 20%.
In the case of `CN1CC[C@]23c4c5ccc(OC(=O)CCC(=O)OC(C)(C)C)c4O[C@H]2[C@@H](O)C=C[C@H]3[C@H]1C5`, the metabolised at 250 µM in data set [13], in [14], in data set [15] and in data set [16] was more than 90% each time. Also, the Stability result in data set [17] was “Stable”. The Activity entry in data set [18] is reported as “Active”; in [19] it was “Not Active”.
